Assay outcomes deposited in PubChem by The Scripps Research Institute Molecular Screening Center.
m5-HT2A agonist: mouse Htr2a agonists via beta-arrestin recruitment, primary screen, cell-based, luminescence | 5-hydroxytryptamine receptor 2A (Mus musculus), P35363 | CHO-K1 mHTR2A beta-arrestin complementation; percent of 30 µM serotonin response | activation, % at 7.6 µM | actives 0.66% (n = 360,000) | AID 624169, 2012;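 active = activation above a run cutoff, the mean activation of all tested compounds plus 3 SD, cut at about 14% in these data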;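 also: 0% = plate median of compound wells and 100% = 30 µM serotonin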
TAAR1 antagonist: human TAAR1 antagonists, primary screen, Fluo-8 calcium fluorescence, CHO RD-HGA16 cells | antagonist | inhibition, % at 3 µM | actives 1.5% (n = 360,000);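 active = inhibition above a per-plate cutoff, the mean inhibition of test compounds on that plate plus 3 SD, cut at about 49% in these data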;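 also: 0% = DMSO plus EC80 beta-PEA response and 100% = DMSO alone without agonist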
Target sequence (Q96RJ0 whole entry, looked up): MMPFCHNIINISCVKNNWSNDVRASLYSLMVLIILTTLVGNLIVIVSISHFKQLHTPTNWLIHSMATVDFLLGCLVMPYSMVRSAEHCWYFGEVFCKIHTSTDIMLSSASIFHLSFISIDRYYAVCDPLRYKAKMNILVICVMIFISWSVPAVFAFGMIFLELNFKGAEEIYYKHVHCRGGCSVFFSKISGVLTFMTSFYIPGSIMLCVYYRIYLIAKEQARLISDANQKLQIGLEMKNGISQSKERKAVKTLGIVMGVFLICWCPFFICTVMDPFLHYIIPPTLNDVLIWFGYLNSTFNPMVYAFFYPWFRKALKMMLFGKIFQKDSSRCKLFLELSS
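Material: CHO RD-HGA16 cells bearing hTAAR1; compound dosing: one-point dosing, 3 µM nominal final; schedule: dye loading 75 min at 37 °C, then 30 min room temperature; measured by: calcium fluorescence with Fluo-8; control set: vehicle and agonist controls; replication: n of 1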
CHRM1 PAM: human M1 muscarinic receptor positive allosteric modulators, primary screen, CHO-K1 cells, Fluo-8 calcium fluorescence, 1536-well. activation, % at 3 µM. actives 0.088% (n = 360,000). Muscarinic acetylcholine receptor M1 (Homo sapiens), P11229. CHO-K1 hM1, ACh EC20; 0% = ACh EC20, 100% = maximal ACh; in the data active = activation above about 19%, passing the limit was not always enough
M1 ag: human M1 muscarinic receptor agonists, primary screen, Fluo-8 calcium fluorescence, CHO-K1 cells, HTS | Muscarinic acetylcholine receptor M1 (Homo sapiens), P11229 | CHO-K1 hM1, agonist mode; 0% DMSO, 100% acetylcholine EC100 | activation, % at 3 µM | actives 0.33% (n = 360,000) | AID 588814, 2011;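 active = activation above the run's mean compound activation plus 3 SD, cut at about 16% in these data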;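 also: peak over basal fluorescence ratio within a 140 s kinetic read after compound addition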
M1 antag: human M1 muscarinic receptor antagonists, primary screen, CHO-K1 cells, Fluo-8 calcium fluorescence, 1536-well; Muscarinic acetylcholine receptor M1 (Homo sapiens), P11229; CHO-K1 hM1, ACh EC80 antagonist; actives 1.3% (n = 360,000); inhibition, % at 3 µM;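 active = percent inhibition above its own plate's cutoff, namely the mean of that plate's compound wells plus 3 SD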;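 also: peak over basal fluorescence ratio during 140 s after agonist addition; 0% = ACh EC80 plus DMSO and 100% = DMSO alone without agonist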
TAAR1 ag: human TAAR1 agonists, primary screen, Fluo-8 calcium fluorescence, CHO RD-HGA16 cells; Trace amine-associated receptor 1 (Homo sapiens), Q96RJ0; vehicle wells 0%, saturating PEA agonist 100%; activation, % at 3 µM; actives 0.99% (n = 360,000); AID 624467, 2012;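 active = activation above the mean activation of all test compounds in the run plus 3 SD, cut at about 38% in these data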
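Assay system: CHO-derived RD-HGA16 cells with stable Gα16 and human TAAR1; timing: 17-24 h seeding, 75 min 37 °C dye, 30 min RT; read-out: % activation from peak over basal fluorescence ratio, DMSO-to-PEA scaled; measured by: kinetic Fluo-8 calcium fluorescence; benchmarks: low control DMSO, high control PEA (EC100); doses: 3 µM single concentration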
TAAR1 ag confirm: human TAAR1 agonists, retest of hits, confirmation, Fluo-8 calcium fluorescence, CHO RD-HGA16 cells; activation, % at 3 µM; actives 82% (n = 2,400); AID 651783, 2012; shares compounds with TAAR1 ag; scaled: DMSO 0%, maximal phenethylamine 100%;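 active = activation above a cutoff set at the run's mean compound activation plus 3 SD, cut at about 39% in these data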
Ga16 nonsel ag: nonselective calcium mobilization agonists, CHO-Ga16 cells, counter-screen for hTAAR1 agonist project, cell-based, fluorescence, CHO-Ga16 parental line | AID 651787, 2012 | actives 50% (n = 2,400) | activation, % at 3 µM | shares compounds with TAAR1 ag | Fluo-8 calcium fluorescence; normalized to maximal ATP response, DMSO zero;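 active = activation above the run cutoff, the mean activation over all tested wells plus 3 SD, cut at about 12% in these data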;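 also: 0% = DMSO wells and 100% = maximal ATP response on the peak over basal ratio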
TAAR1 desens: TAAR1 desensitization by agonist hits, confirmation, counter-screen for TAAR1 agonist project, cell-based, fluorescence, tachyphylaxis. shares compounds with TAAR1 ag. CHO RD-HGA16 hTAAR1, Fluo-8 calcium, beta-PEA response inhibition. inhibition, % at 3 µM. actives 46% (n = 2,400);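 active = inhibition above the run cutoff, the mean inhibition of all test compounds plus 3 SD, cut at about 49% in these data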;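 also: beta-PEA stimulus applied at its EC80; loss of beta-PEA calcium signal after compound pretreatment read as receptor desensitization; 0% = DMSO with beta-PEA at EC80 and 100% = DMSO alone without agonist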
Ga16 antag count: inhibition of ATP-evoked calcium response in CHO-Ga16 cells, counter-screen for TAAR1 agonist project, cell-based, fluorescence | shares compounds with TAAR1 ag | CHO-Ga16 ATP-induced calcium, Fluo-8 fluorescence | inhibition, % at 3 µM | actives 39% (n = 2,400);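 active = inhibition above the plate's mean compound inhibition plus 3 SD, computed per plate, cut at about 22% in these data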;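 also: 0% = EC80 ATP with DMSO and 100% = DMSO wells without ATP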
* hit, by the source's call; · = no result shown. The list is not random: actives were taken first. Their share in the collection is about 3.9%.

SMILES	m5-HT2A agonist	TAAR1 antagonist	CHRM1 PAM	M1 ag	M1 antag	TAAR1 ag	TAAR1 ag confirm	Ga16 nonsel ag	TAAR1 desens	Ga16 antag count
OCC1OC(n2cnc3c(NCCc4ccccc4)ncnc32)C(O)C1O (configuration not stated)	3	38	3	-2	-22	70*	75*	3	65*	6
Cc1ccc(O)c(C=Nc2cc(C)ccc2O)c1	-1	·	2	-4	-5	·	·	·	·	·
COc1cc(OC)c(OC)cc1CCC(C)NCCC(c1ccccc1)c1ccccc1 (configuration not stated)	4	23	-35	-9	74*	52*	48*	19*	39	25*
COc1ccccc1CNC(=O)CC1C(=O)NCCN1C1Cc2ccccc2C1 (configuration not stated)	5	19	2	-1	1	70*	72*	5	3	-2
O=S(=O)(NC1CCCC1)c1ccc(S(=O)(=O)NC2CCCC2)cc1	-1	27	0	9	7	57*	45*	24*	40	32*
CCOC(=O)N[C@H](C(=O)N1CCC[C@H]1C(=O)NCCc1ccccc1Cl)C1CCCCC1	·	75*	·	·	·	61*	86*	0	95*	-2
CCOP1(=O)OCC2OC(n3cnc4c(N)ncnc43)C(O)C2O1 (configuration not stated)	2	-16	14	2	-12	2	·	·	·	·
CCCc1c2ccccc2nc2ccccc12	8	-33	10	-10	-12	70*	11	10	-12	-5
O=c1cc(C=NNc2ccccc2)[nH]c(=O)[nH]1	-3	·	4	-3	-11	·	·	3	·	11
CCC(C)C(NC(=O)OCc1ccccc1)C(=O)NC(Cc1ccc(O)cc1)C(=O)OC (configuration not stated)	0	4	0	11	-1	8	·	·	·	·
CCC(CC)c1ncc[nH]1	6	-9	-4	-4	6	14	·	·	·	·
Cc1ccc(N2C(=O)c3ccc(C(=O)N4CCN(Cc5ccccc5)CC4)cc3C2=O)cc1	-1	81*	6	2	-8	87*	94*	49*	97*	74*
O=C(CN(C(=O)CCC(=O)Nc1ccccn1)c1ccc(F)cc1)NCCc1ccccc1	-4	-1	8	3	-12	2	·	·	·	·
CCCCCCCCCCOC(=O)Cn1c(COc2ccccc2OC)[n+](C)c2ccccc21	-4	90*	-29	21*	69*	66*	79*	91*	94*	100*
CC(C)(C)c1ccc(NC(=O)COC(=O)C2=COCCO2)cc1	4	-18	8	4	-5	5	·	·	·	·
Cc1cc(C)nc(N/N=C/C2=C(N3CCOCC3)C(=C\c3ccc(Cl)cc3)/CC2)n1	-3	0	1	-2	1	-1	·	·	·	·
O=C(NCc1ccccc1)[C@@H]1CCCN1C(=O)[C@H]1CCCN1C(=O)c1cc(F)cc(F)c1	·	6	·	·	·	1	·	·	·	·
COc1ccc(NC(=O)c2ccc(C(=O)c3ccccc3)o2)cc1	0	57*	-9	-2	17	67*	6	8	23	15
Cc1cccc(CN(C)C[C@H]2OCc3cnnn3CCCC(=O)N([C@H](C)CO)C[C@@H]2C)c1	-2	-20	2	-8	-11	1	·	·	·	·
Cn1nc(C(F)(F)F)c(/C=N/OC(=O)c2ccccc2)c1Sc1ccc(Cl)cc1	-2	12	-3	-2	5	-1	·	·	·	·
C[C@@H]1CN(c2ccc(N3CCN(C(=O)OC(C)(C)C)C[C@H]3C)cc2C#N)CCN1Cc1ccccc1	·	-5	·	·	·	-2	·	·	·	·
COCCN(C(=O)Cc1cccs1)C(C(=O)NCc1ccc(OC)cc1)c1ccc(C)cc1 (configuration not stated)	-2	28	0	-1	-20	14	·	·	·	·
CCOC(=O)C1=NN(C(=O)c2ccc(OC)cc2)C(O)(c2ccc(Cl)cc2)C1 (configuration not stated)	2	11	-7	-2	1	65*	80*	64*	41	30*
O=C(N[C@@H](Cc1cccnc1)C(=O)N1CCC[C@H]1C(=O)NCCc1ccccc1Cl)c1ccc(Cl)c(Cl)c1	·	91*	·	·	·	71*	84*	5	103*	21
CC(=O)NC(=S)Nc1sc2c(c1C(N)=O)CCC(C)C2 (configuration not stated)	-2	20	-1	6	-16	5	·	·	·	·
SMILES	m5-HT2A agonist	TAAR1 antagonist	CHRM1 PAM	M1 ag	M1 antag	TAAR1 ag	TAAR1 ag confirm	Ga16 nonsel ag	TAAR1 desens	Ga16 antag count
COc1cc2c(cc1OC)C(=Cc1ccc(N(C)C)cc1)C=C2	-6	9	-4	-6	-4	1	·	·	·	·
COc1cc(C(c2sc3nc(C)nn3c2O)N2CCc3ccccc3C2)cc(OC)c1OC (configuration not stated)	4	-43	5	-1	-10	45*	45*	0	13	11
CCCOC(=O)c1ccc2c(c1)C(=O)N(c1ccccc1)C2=O	0	53*	5	-2	-6	68*	15	6	24	19
Cc1nn(C)cc1S(=O)(=O)Nc1ccc(F)c(F)c1	1	13	4	-3	-7	-1	·	·	·	·
Cc1cc(NC(=O)CSc2nc(-c3ccco3)cc(C(F)(F)F)n2)no1	-2	18	1	-3	3	44*	-1	5	3	11
CC(=O)Nc1ccc(NC(=O)C2CCN(S(C)(=O)=O)CC2)cc1	4	-7	10	-2	-11	1	·	·	·	·
O=C(c1cc2cc(F)ccc2[nH]1)N1CCN(C(=O)c2ccco2)CC1	-3	11	1	0	-10	2	·	·	·	·
